Compound activity: PubChem, The Scripps Research Institute Molecular Screening Center
Hits are enriched below; roughly 1.4% of the tested compounds scored in any of these assays.
EBNA-1 inh = blocks EBNA-1 binding to DNA; EBNA-1 DNA binding, fluorescence polarization; inhibition, % at 14.8 µM; hit rate 0.34% among 300,000; AID 1950; in the data active = inhibition above about 28%
ZTA DNA inh = ZTA (EBV) inhibition in EBNA-1 counter-screen; hit rate 0.15% among 320,000; P03206; ZTA-DNA binding, fluorescence polarization; inhibition, % at 11 µM; in the data active = inhibition above about 33%
Target sequence (P03206 whole entry, looked up): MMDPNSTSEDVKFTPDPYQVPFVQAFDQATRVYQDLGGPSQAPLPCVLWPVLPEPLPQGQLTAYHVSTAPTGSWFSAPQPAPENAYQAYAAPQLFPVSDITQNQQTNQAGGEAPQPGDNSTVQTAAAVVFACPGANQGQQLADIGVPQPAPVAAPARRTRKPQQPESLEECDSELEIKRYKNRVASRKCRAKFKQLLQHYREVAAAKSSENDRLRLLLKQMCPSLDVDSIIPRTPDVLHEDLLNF
NS3 helicase inh = blocks Hepatitis C virus NS3 helicase unwinding. NS3 helicase DNA unwinding, Cy5 molecular beacon fluorescence. inhibition, % at 10.9 µM. hit rate 0.56% among 290,000. AID 1800;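 active = inhibition above the mean of all tested compounds plus 3 SD, set per campaign, cut at about 35% in these data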;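 note: 0% = DMSO wells and 100% = thioflavine S control wells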
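Assay system – hepatitis C virus NS3 helicase domain fragment enzyme · Buffer or medium – MOPS pH 6.5, MgCl2, DTT, Tween20, BSA · Reagent – Cy5/quencher beacon DNA duplex and ATP to start · Compound – single 10.9 µM dose · Timing – 1 h at 25 °C · Technique – Cy5 beacon fluorescence read at start and 1 h · Measure – % inhibition of unwinding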
CTSL1 counter = blocks F. hepatica cathepsin L1 in PFM18AAP counter-screen; recombinant F. hepatica cathepsin L1, Z-Leu-Arg-MCA fluorescence; inhibition, % at 5.96 µM; hit rate 0.49% among 300,000;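 active = inhibition above the mean of all tested compounds plus 3 SD, set per screening campaign, cut at about 17% in these data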;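 note: 0% = plate median of test compound wells and 100% = 1 µM Z-Phe-Ala-diazomethylketone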
The depositor's hits bear a star; · = not tested or not shown; + = active, no number.

SMILES | EBNA-1 inh | ZTA DNA inh | NS3 helicase inh | CTSL1 counter
COc1ccc(/C=C2\SC(=S)N(c3cccnc3)C2=O)cc1 | 0 | 11 | -4 | -4
O=C(c1ccco1)[C@@H]1[C@@H]2C(=O)N(c3ccccc3)C(=O)[C@@H]2C2c3ccccc3C=CN21 (some centres undefined) | -7 | -13 | 9 | 28*
O=C(NCC1OCCc2ccccc21)c1ccc(NC(=O)c2ccccc2Cl)cc1 (centres undefined) | 24 | 4 | -2 | -1
NC(=O)c1ccsc1NC(=O)c1ccc(S(=O)(=O)N2CCCCC2)cc1 | 5 | 5 | -17 | 37*
CCCCC/C(=N\NC(=O)Nc1ccccc1)c1ccccc1 | -8 | 6 | -2 | 25*
O=C(NCC1OCCc2ccccc21)c1ccc(NC(=O)c2cccc(Br)c2)cc1 (centres undefined) | 30* | -12 | -7 | 1
O=C(N/N=C/c1ccc(OCc2ccccc2)cc1)c1ccco1 | 5 | -6 | -1 | 22*
O=C(C1CCN(S(=O)(=O)c2ccc3c(c2)OCCO3)CC1)N1CCc2ccccc21 | 3 | 10 | 4 | -2
CC1CN(C)C(C)C/C1=N/Oc1ccccc1[N+](=O)[O-] (centres undefined) | -5 | -4 | -2 | 6
CCN1CCN(CCCNC(=O)c2ccc3c(c2)N(Cc2ccccc2)CCS3)CC1 | -10 | -3 | -36 | 42*
C/C(=N/Nc1nc(C)c(C)s1)c1cccc([N+](=O)[O-])c1 | -6 | 2 | -10 | 90*
COc1ccccc1-c1cc(C(=O)Nc2cc(C)n(Cc3ccc(Cl)cc3)n2)no1 | 1 | -7 | -5 | 4
Oc1c(Br)cc2oc3c(c2c1CNCc1ccccc1)CCCC3 | 8 | -6 | 6 | -4
Cc1ccc2oc(-c3ccc(C)c(NC(=S)NC(=O)c4cccs4)c3)nc2c1 | 29* | -12 | 10 | -2
CCOP(=O)(OCC)C(C)(C)NC(=O)c1cc([N+](=O)[O-])cc([N+](=O)[O-])c1 | 3 | -7 | 4 | 3
C[C@H](NC(=O)[C@H]1N2C(=O)c3ccccc3C2SC1(C)C)C(=O)N1CCN(C)CC1 (some centres undefined) | 6 | -18 | 21 | 21*
CNC(=O)NC(=O)CSc1cccc(C(F)(F)F)c1 | -2 | 4 | -2 | -3
CN1CCN(CC(O)COc2ccc(S(=O)(=O)N3CCOCC3)cc2)CC1 (centres undefined) | · | -3 | · | ·
O=C(CCSc1ccc(Cl)cc1)c1ccco1 | -22 | -13 | -10 | 20*
COc1ccc(C2C3=C(CC(C)(C)CC3=O)N(CC(=O)O)C3=C2C(=O)CC(C)(C)C3)cc1OC | -7 | -10 | 19 | 20*
Cn1c(=O)c2c(-c3ccccc3)n(-n3cnnc3)cc2n(C)c1=O | 0 | -4 | 1 | 25*
O=C1c2ccccc2C(=O)C12OC2c1ccc(Cl)cc1 (centres undefined) | -1 | 1 | 6 | 17*
CCN(CC)C(=O)CC(c1ccc(F)cc1)c1ccco1 (centres undefined) | -10 | 4 | 11 | 49*
COCC(=O)Nc1nc2n(n1)C(c1ccc(Cl)cc1)CC(c1ccc(OC)cc1)N2 (centres undefined) | -1 | 8 | -3 | -2
Cc1ccc(-c2nnc(NC(=O)Cc3ccc(F)cc3)o2)c(C)c1 | 8 | -3 | 30 | 2
SMILES | EBNA-1 inh | ZTA DNA inh | NS3 helicase inh | CTSL1 counter
CCNCCNc1ccc(Cl)cc1[N+](=O)[O-] | 1 | 3 | 3 | 36*
CN(C)C(=O)CNc1n[nH]c(=S)[nH]c1=O | -4 | -1 | 8 | 1
Cc1ccc(CNC(=O)COc2cc(O)c3c(c2)OC(C)(C)CC3=O)cc1 | 5 | 6 | -17 | 1
COc1ccccc1NC(C#N)c1ccccc1OCc1ccccc1 (centres undefined) | 1 | 4 | -2 | 2
CCCNC(=S)N1CCN(C(c2ccccc2)c2ccccc2)CC1 | -6 | 1 | 0 | 10
CC(C)(C)OC(=O)N[C@@H](/C=C/c1ccccc1)C(=O)OC(C)(C)C | · | 3 | · | ·
C/C(=N\NC(N)=S)C1C2C3CC4C5CC(C42)C1C53 (centres undefined) | 0 | -10 | -9 | 3
Cc1cc(C)nc(/N=c2/ssnc2Cl)c1 | -5 | -2 | 15 | 22*
CCOc1cccc(=O)c2c(C)n(-c3ccc(C(=O)O)cc3)c(C)c12 | 7 | 41* | 22 | 2
O=C(O)C1Nc2c(Cl)cc(Cl)c(Cl)c2C2C=CCC12 (centres undefined) | 0 | -9 | 57* | 1
O=C1NC(=Nc2ccc(O)cc2)S/C1=C/c1ccco1 | -1 | 2 | 9 | 8
Cc1cccc(NC2=C/C(=N/S(=O)(=O)c3cccs3)c3ccccc3C2=O)c1 | 0 | 8 | 2 | 54*
CN1CCN(C(=O)c2cc3nc(-c4ccccc4)cc(C(F)(F)F)n3n2)CC1 | 4 | -5 | -17 | 1
C[C@]1(OC(=O)/C=C/c2ccccc2)C[C@@H](O)[C@]2(O)C=CO[C@@H](O[C@@H]3O[C@H](CO)[C@@H](O)[C@H](O)[C@H]3O)[C@@H]21 | 10 | 6 | · | -5
O=C1c2ccccc2S(=O)(=O)c2cc(C(=O)N3CCN(c4ccc(Cl)cn4)CC3)ccc21 | -1 | 20 | · | 17*
Cc1ccccc1NC(=O)CC1SC(=O)N(c2ccccc2)C1=O (centres undefined) | 5 | -16 | 8 | 4
Cc1cccc(NC(=S)Nc2cccc3ccccc23)c1 | 6 | -5 | -1 | -1
N#C/C(=C\c1cn(CCOc2ccccc2)c2ccccc12)C(=O)NCc1ccco1 | 13 | -5 | 0 | 1
C[C@H](NC(=O)Cc1cccc2ccccc12)C(=O)NCc1ccccc1 | -8 | -11 | 2 | 6
CCOC(=O)c1c(N)sc2c1CCC1C(=O)N(C3CCCCC3)C(=O)C21 (centres undefined) | 0 | -5 | 21 | 9
Cc1ccc(C)c(OCCCC(=O)N2CCOCC2)c1 | -2 | -6 | 5 | -4
O=Nc1c(O)c2ccccc2c2ccccc12 | -3 | -6 | · | 6
CCc1nc2c(sc3nc4c(cc32)COC(C)(C)C4)c(=O)n1Cc1ccccc1 | 0 | 4 | -5 | 0
CC[N+](CC)(CC)CC(=O)Nc1c(C)cccc1C | 2 | -2 | · | 21*
Cc1cc(N2C(=O)C(O)=C(C(=O)c3cc4ccccc4o3)C2c2ccc([N+](=O)[O-])cc2)no1 (centres undefined) | 14 | 15 | 24 | -3
SMILES | EBNA-1 inh | ZTA DNA inh | NS3 helicase inh | CTSL1 counter
C=CCn1c(=O)n(C(=O)OCC)c2cc(Br)ccc21 | 3 | 0 | 3 | 0
COc1ccc(-c2csc(NC(=O)c3ccc(OCC(=O)N4CCOCC4)c(OC)c3)n2)cc1OC | 2 | 2 | 4 | 1
CCOC(=O)c1c(-c2ccco2)csc1NC(=O)COC(=O)c1cnccn1 | -13 | 2 | · | 40*
COc1ccc2[nH]cc(C(=O)CCl)c2c1 | 3 | -12 | -1 | 74*
c1nc(NC2CCCCCC2)c2[nH]cnc2n1 | 4 | 6 | 6 | -2
CN(C)CCCNC(=O)CC(c1ccc(F)cc1)c1ccco1 (centres undefined) | -13 | 6 | 2 | 3
O=C(NC1CC1)c1ccc2c(c1)ncn2C1CCCC1 | -9 | -27 | 1 | 8
O=C(COC(=O)CNC(=O)C1CCCCC1)Nc1ccc2c(c1)OCCO2 | -5 | 0 | 8 | 34*
CC(=O)N(/N=C1\Sc2ccccc2C1=O)c1ccccc1C | -6 | 5 | -7 | 87*
